In data set [1] the test system is MCF7. The data set is described as follows: Cytotoxicity against human MCF7 cells assessed as cell viability after 72 hrs by MTT assay. The class given is functional, cell-based. The settings on record: for IC50: MCF7, 72 h. The method in brief: (§1)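 Cells obtained from ATCC; human normal liver L02 included as the non-cancer line. Cells treated with various concentrations for 72 h. Viability read by MTT assay and IC50 values calculated from the concentration series.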

The subject of a further data set is HepG2. Description: Cytotoxicity against human HepG2 cells assessed as cell viability after 72 hrs by MTT assay. The class given is functional, cell-based. The settings on record: HepG2, 72 h. The method in brief:
as §1

A short description of data set [2]: Cytotoxicity against human L02 cells assessed as cell viability after 72 hrs by MTT assay. The class given is cell-based. The settings on record: L02, 72 h. The method in brief:
as §1
In general terms: Tetrazolium assays rely on reduction of a dye to a coloured formazan, in cell work by metabolically active cells.

The test system of data set [3] is MCF7. The data set is described as follows: Cell cycle arrest in human MCF7 cells assessed as cells at G0/G1 phase at 30 uM by flow cytometry (reference value: 41.9%). The class given is functional. On the technique in general: A flow cytometer gives signals particle by particle.
Data set [4] deals with MCF7. The data set is described as follows: Cell cycle arrest in human MCF7 cells assessed as cells at Sub-G1 phase at 30 uM by flow cytometry (reference value: 3.3%). The class given is functional.
In data set [5] the test system is MCF7. Description: Cell cycle arrest in human MCF7 cells assessed as cells at S phase at 30 uM by flow cytometry (reference value: 16.6%). The class given is functional.
Data set [6] relates to MCF7. Description: Cell cycle arrest in human MCF7 cells assessed as cells at Sub-G1 phase at 20 uM by flow cytometry (reference value: 3.3%). The class given is functional.
In data set [7] the test system is MCF7. The data set is described as follows: Inhibition of intracellular ROS production in human MCF7 cells assessed as decrease in DHE fluorescence intensity after 30 mins. The class given is functional, cell-based. The method in brief: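 MCF-7 cells loaded with 10 µM DHE in PBS for 30 min, then exposed to different concentrations of compound. Intracellular ROS followed as DHE fluorescence on a microplate reader, excitation 300 nm and emission 610 nm, over 30 min.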

Data set [8] has as its system MCF7. The data set is described as follows: Cell cycle arrest in human MCF7 cells assessed as cells at G2/M phase at 40 uM by flow cytometry (reference value: 41.5%). The class given is functional.
Data set [9] has as its system MCF7. The data set is described as follows: Cell cycle arrest in human MCF7 cells assessed as cells at S phase at 40 uM by flow cytometry (reference value: 16.6%). The class given is functional.
Data set [10] deals with MCF7. Description: Cell cycle arrest in human MCF7 cells assessed as cells at G2/M phase at 30 uM by flow cytometry (reference value: 41.5%). The class given is functional.
Data set [11] has as its system MCF7. The data set is described as follows: Cell cycle arrest in human MCF7 cells assessed as cells at Sub-G1 phase by flow cytometry. The class given is functional, cell-based.
Data set [12] has as its system MCF7. Description: Cell cycle arrest in human MCF7 cells assessed as cells at G2/M phase at 20 uM by flow cytometry (reference value: 41.5%). The class given is functional.
The subject of data set [13] is MCF7. The data set is described as follows: Cell cycle arrest in human MCF7 cells assessed as cells at G0/G1 phase at 40 uM by flow cytometry (reference value: 41.9%). The class given is functional.
Data set [14] is described as follows: Antioxidant activity assessed as ABTS radical scavenging activity. The class given is physicochemical. The settings on record: TDE = time-dependent effect.
The test system of data set [15] is MCF7. Description: Cell cycle arrest in human MCF7 cells assessed as cells at G0/G1 phase at 20 uM by flow cytometry (reference value: 41.9%). The class given is functional.
In data set [16] the test system is MCF7. Description: Cell cycle arrest in human MCF7 cells assessed as cells at S phase at 20 uM by flow cytometry (reference value: 16.6%). The class given is functional.
Data set [17] deals with MCF7. The data set is described as follows: Cell cycle arrest in human MCF7 cells assessed as cells at Sub-G1 phase at 40 uM by flow cytometry (reference value: 3.3%). The class given is functional.
A short description of data set [18]: Antioxidant activity assessed as DPPH free radical scavenging activity. The class given is physicochemical. The settings on record: TDE = time-dependent effect. On the technique in general: The DPPH test is a chemical assay of radical scavenging.
For data set [19], the system named is MCF7. The data set is described as follows: Inhibition of intracellular ROS production in human MCF7 cells assessed as decrease in DHE fluorescence intensity at 80 uM after 30 mins by fluorescence microscopy. The class given is functional, cell-based. In outline: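 Cells loaded with DHE (10 µM) in a culture dish at 37 °C for 30 min, then treated at 80 µM. Imaged at once by fluorescence microscopy, with red DHE fluorescence followed for 30 min.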

Active and inactive are the calls of the source. The rule behind the calls is not given here.

The term IC50 denotes the concentration at which inhibition is half-maximal. `Cc1ccc(Nc2nc3cccnc3[se]2)cc1C`: the half-maximal inhibitory concentration (IC50) in the data set on MCF7 [1] turned out to be 202 µM; in the data set on HepG2 it was 145 µM; in [2] it was 182 µM.
For `Clc1ccccc1Nc1nc2cccnc2[se]1`, in that order: 43.3 µM, 181 µM and 84.6 µM.
For `Cc1ccc(Nc2nc3cccnc3[se]2)cc1`, in that order: 91.5 µM, 235 µM and 207 µM.
Consider `c1ccc(Nc2nc3cccnc3[se]2)cc1`, for which the Activity in the data set with MCF7 [3] is listed as 50.5%; in the data set on MCF7 [4], 36.7%; in the data set with MCF7 [5], 22.3%; in the data set with MCF7 [6], 27.1%; with MCF7 [8] it was 13.4%; with MCF7 [9], 25.8%. Further, the Activity is 20.3% with MCF7 [10]; “Dose-dependent effect” in the data set with MCF7 [11]; 7.5% in the data set with MCF7 [12]; 50.8% with MCF7 [13]; “tde” in data set [14]; 58.2% in the data set with MCF7 [15]. Moreover, the Activity is given as 34.3% with MCF7 [16], 58.3% in the data set on MCF7 [17] and “tde” in data set [18]. For the same molecule, the inhibition entry with MCF7 [1] and with MCF7 [7] was “Dose-dependent effect” throughout. Besides, the IC50 in the data set on MCF7 [1] turned out to be 22.5 µM; in the data set with HepG2, 57.1 µM; in [2], 164 µM. The inhibition result in the data set with MCF7 [19] is “Active”.
`Cc1cccc(Nc2nc3cccnc3[se]2)c1`: the 50% inhibitory concentration (IC50) was 56.4 µM in the data set on MCF7 [1], 56.7 µM with HepG2 and 54.3 µM in [2].
Regarding `Cc1ccccc1Nc1nc2cccnc2[se]1`, the IC50 with MCF7 [1] turned out to be 52.5 µM; in the data set with HepG2, 507 µM; in [2], 121 µM.
On to `Brc1ccccc1Nc1nc2cccnc2[se]1`, for which the IC50 came out at 185 µM with MCF7 [1], 74.2 µM in the data set with HepG2 and 169 µM in data set [2].

Source of the values: ChEMBL document CHEMBL3421617, “Synthesis of selenazolopyridine derivatives with capability to induce apoptosis in human breast carcinoma MCF-7 cells through scavenge of intracellular ROS” (Eur J Med Chem, 2015).
